# Measured values as given in ChEMBL document CHEMBL4689842, “EUbOPEN Chemogenomics Library wave 1” (2021).
# Tested on: Fibroblast
# Experiment: Multiplex assay against human fibroblast
# Assay type: toxicity, cell-based
# In short: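 Hoechst33342, BioTracker Green Microtubule Cytoskeleton Dye, MitoTracker Red and Annexin V Alexa Fluor 680 were added to live cells at seeding, and imaging on a CQ1 microscope at 37°C and 5% CO2 followed compound addition. Gating by CellPathfinder machine learning separated cells into Hoechst high-intensity objects or normal cells, then normal cells into healthy, pyknosed or fragmented nuclei, then pyknosed cells into mitotic or apoptotic. Per cents of healthy-nucleus cells are reported for the tubulin, mitochondrial-mass and membrane-permeability phenotypes.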
# [1] = 12 h, 1 µM, compound concentration 1 uM, replicate 1
# [2] = 12 h, 1 µM, compound concentration 1 uM, replicate 2
# [3] = 12 h, 10 µM, compound concentration 10 uM, replicate 1
# [4] = 12 h, 10 µM, compound concentration 10 uM, replicate 2
# [5] = 24 h, 1 µM, compound concentration 1 uM, replicate 1
# [6] = 24 h, 1 µM, compound concentration 1 uM, replicate 2
# [7] = 24 h, 10 µM, compound concentration 10 uM, replicate 1
# [8] = 24 h, 10 µM, compound concentration 10 uM, replicate 2
# [9] = 48 h, 1 µM, compound concentration 1 uM, replicate 1
# [10] = 48 h, 1 µM, compound concentration 1 uM, replicate 2
# [11] = 48 h, 10 µM, compound concentration 10 uM, replicate 1
# [12] = 48 h, 10 µM, compound concentration 10 uM, replicate 2
smiles,measurement,setting,value
CCCCN(CC)c1nc(C)nc2c1c(C)cn2-c1c(C)cc(C)cc1C.Cl,Population Apoptotic (%),[1],63%
same,Population Fragmented Nuclei (%),[1],23%
same,Population Healthy Nuclei (%),[1],44%
same,Population Hoechst High Intensity Objects (%),[1],11%
same,Population Membrane Permeable-Phenotype (%),[1],27%
same,Population Mitochondria Different-Phenotype (%),[1],9%
same,Population Mitotic Cells (%),[1],36%
same,Population Normal (%),[1],88%
same,Population Pyknosed Nuclei (%),[1],31%
same,Population Tubulin-Different-Phenotype (%),[1],46%
same,Total Cell Count,[1],108
same,Population Apoptotic (%),[2],55%
same,Population Fragmented Nuclei (%),[2],13%
same,Population Healthy Nuclei (%),[2],77%
same,Population Hoechst High Intensity Objects (%),[2],3%
same,Population Membrane Permeable-Phenotype (%),[2],5%
same,Population Mitochondria Different-Phenotype (%),[2],8%
same,Population Mitotic Cells (%),[2],44%
same,Population Normal (%),[2],96%
same,Population Pyknosed Nuclei (%),[2],9%
same,Population Tubulin-Different-Phenotype (%),[2],14%
same,Total Cell Count,[2],95
same,Population Apoptotic (%),[3],57%
same,Population Fragmented Nuclei (%),[3],30%
same,Population Healthy Nuclei (%),[3],37%
same,Population Hoechst High Intensity Objects (%),[3],13%
same,Population Membrane Permeable-Phenotype (%),[3],32%
same,Population Mitochondria Different-Phenotype (%),[3],16%
same,Population Mitotic Cells (%),[3],42%
same,Population Normal (%),[3],86%
same,Population Pyknosed Nuclei (%),[3],31%
same,Population Tubulin-Different-Phenotype (%),[3],84%
same,Total Cell Count,[3],76
same,Population Apoptotic (%),[4],20%
same,Population Fragmented Nuclei (%),[4],9%
same,Population Healthy Nuclei (%),[4],83%
same,Population Hoechst High Intensity Objects (%),[4],6%
same,Population Membrane Permeable-Phenotype (%),[4],4%
same,Population Mitochondria Different-Phenotype (%),[4],55%
same,Population Mitotic Cells (%),[4],80%
same,Population Normal (%),[4],93%
same,Population Pyknosed Nuclei (%),[4],6%
same,Population Tubulin-Different-Phenotype (%),[4],19%
same,Total Cell Count,[4],78
same,Population Apoptotic (%),[5],57%
same,Population Fragmented Nuclei (%),[5],30%
same,Population Healthy Nuclei (%),[5],49%
same,Population Hoechst High Intensity Objects (%),[5],11%
same,Population Membrane Permeable-Phenotype (%),[5],21%
same,Population Mitochondria Different-Phenotype (%),[5],8%
same,Population Mitotic Cells (%),[5],42%
same,Population Normal (%),[5],88%
same,Population Pyknosed Nuclei (%),[5],20%
same,Population Tubulin-Different-Phenotype (%),[5],36%
same,Total Cell Count,[5],107
same,Population Apoptotic (%),[6],29%
same,Population Fragmented Nuclei (%),[6],13%
same,Population Healthy Nuclei (%),[6],70%
same,Population Hoechst High Intensity Objects (%),[6],5%
same,Population Membrane Permeable-Phenotype (%),[6],3%
same,Population Mitochondria Different-Phenotype (%),[6],6%
same,Population Mitotic Cells (%),[6],70%
same,Population Normal (%),[6],94%
same,Population Pyknosed Nuclei (%),[6],15%
same,Population Tubulin-Different-Phenotype (%),[6],7%
same,Total Cell Count,[6],116
same,Population Apoptotic (%),[7],73%
same,Population Fragmented Nuclei (%),[7],30%
same,Population Healthy Nuclei (%),[7],47%
same,Population Hoechst High Intensity Objects (%),[7],26%
same,Population Membrane Permeable-Phenotype (%),[7],14%
same,Population Mitochondria Different-Phenotype (%),[7],32%
same,Population Mitotic Cells (%),[7],26%
same,Population Normal (%),[7],73%
same,Population Pyknosed Nuclei (%),[7],21%
same,Population Tubulin-Different-Phenotype (%),[7],88%
same,Total Cell Count,[7],97
same,Population Apoptotic (%),[8],25%
same,Population Fragmented Nuclei (%),[8],8%
same,Population Healthy Nuclei (%),[8],80%
same,Population Hoechst High Intensity Objects (%),[8],4%
same,Population Membrane Permeable-Phenotype (%),[8],3%
same,Population Mitochondria Different-Phenotype (%),[8],54%
same,Population Mitotic Cells (%),[8],75%
same,Population Normal (%),[8],95%
same,Population Pyknosed Nuclei (%),[8],11%
same,Population Tubulin-Different-Phenotype (%),[8],21%
same,Total Cell Count,[8],74
same,Population Apoptotic (%),[9],50%
same,Population Fragmented Nuclei (%),[9],24%
same,Population Healthy Nuclei (%),[9],61%
same,Population Hoechst High Intensity Objects (%),[9],16%
same,Population Membrane Permeable-Phenotype (%),[9],13%
same,Population Mitochondria Different-Phenotype (%),[9],6%
same,Population Mitotic Cells (%),[9],50%
same,Population Normal (%),[9],83%
same,Population Pyknosed Nuclei (%),[9],14%
same,Population Tubulin-Different-Phenotype (%),[9],32%
same,Total Cell Count,[9],118
same,Population Apoptotic (%),[10],100%
same,Population Fragmented Nuclei (%),[10],26%
same,Population Healthy Nuclei (%),[10],71%
same,Population Hoechst High Intensity Objects (%),[10],6%
same,Population Membrane Permeable-Phenotype (%),[10],6%
same,Population Mitochondria Different-Phenotype (%),[10],4%
same,Population Mitotic Cells (%),[10],0%
same,Population Normal (%),[10],93%
same,Population Pyknosed Nuclei (%),[10],2%
same,Population Tubulin-Different-Phenotype (%),[10],46%
same,Total Cell Count,[10],93
same,Population Apoptotic (%),[11],75%
same,Population Fragmented Nuclei (%),[11],43%
same,Population Healthy Nuclei (%),[11],51%
same,Population Hoechst High Intensity Objects (%),[11],20%
same,Population Membrane Permeable-Phenotype (%),[11],13%
same,Population Mitochondria Different-Phenotype (%),[11],18%
same,Population Mitotic Cells (%),[11],25%
same,Population Normal (%),[11],79%
same,Population Pyknosed Nuclei (%),[11],4%
same,Population Tubulin-Different-Phenotype (%),[11],60%
same,Total Cell Count,[11],104
same,Population Apoptotic (%),[12],66%
same,Population Fragmented Nuclei (%),[12],46%
same,Population Healthy Nuclei (%),[12],50%
same,Population Hoechst High Intensity Objects (%),[12],12%
same,Population Membrane Permeable-Phenotype (%),[12],20%
same,Population Mitochondria Different-Phenotype (%),[12],10%
same,Population Mitotic Cells (%),[12],33%
same,Population Normal (%),[12],87%
same,Population Pyknosed Nuclei (%),[12],3%
same,Population Tubulin-Different-Phenotype (%),[12],89%
same,Total Cell Count,[12],189
CCOC(=O)CCNc1cc(N2CCc3ccccc3CC2)nc(-c2ccccn2)n1,Population Apoptotic (%),[1],89%
same,Population Fragmented Nuclei (%),[1],22%
same,Population Healthy Nuclei (%),[1],60%
same,Population Hoechst High Intensity Objects (%),[1],16%
same,Population Membrane Permeable-Phenotype (%),[1],8%
same,Population Mitochondria Different-Phenotype (%),[1],4%
same,Population Mitotic Cells (%),[1],10%
same,Population Normal (%),[1],83%
same,Population Pyknosed Nuclei (%),[1],16%
same,Population Tubulin-Different-Phenotype (%),[1],5%
same,Total Cell Count,[1],214
same,Population Apoptotic (%),[2],100%
same,Population Fragmented Nuclei (%),[2],47%
same,Population Healthy Nuclei (%),[2],42%
same,Population Hoechst High Intensity Objects (%),[2],33%
same,Population Membrane Permeable-Phenotype (%),[2],0%
same,Population Mitochondria Different-Phenotype (%),[2],11%
same,Population Mitotic Cells (%),[2],0%
same,Population Normal (%),[2],66%
same,Population Pyknosed Nuclei (%),[2],9%
same,Population Tubulin-Different-Phenotype (%),[2],11%
same,Total Cell Count,[2],63
same,Population Apoptotic (%),[3],68%
same,Population Fragmented Nuclei (%),[3],29%
same,Population Healthy Nuclei (%),[3],50%
same,Population Hoechst High Intensity Objects (%),[3],17%
same,Population Membrane Permeable-Phenotype (%),[3],10%
same,Population Mitotic Cells (%),[3],31%
same,Population Normal (%),[3],82%
same,Population Pyknosed Nuclei (%),[3],20%
same,Population Tubulin-Different-Phenotype (%),[3],13%
same,Total Cell Count,[3],175
same,Population Apoptotic (%),[4],66%
same,Population Fragmented Nuclei (%),[4],57%
same,Population Healthy Nuclei (%),[4],35%
same,Population Hoechst High Intensity Objects (%),[4],40%
same,Population Membrane Permeable-Phenotype (%),[4],33%
same,Population Mitochondria Different-Phenotype (%),[4],6%
same,Population Mitotic Cells (%),[4],33%
same,Population Normal (%),[4],60%
same,Population Pyknosed Nuclei (%),[4],7%
same,Population Tubulin-Different-Phenotype (%),[4],73%
same,Total Cell Count,[4],70
same,Population Apoptotic (%),[5],76%
same,Population Fragmented Nuclei (%),[5],23%
same,Population Healthy Nuclei (%),[5],63%
same,Population Hoechst High Intensity Objects (%),[5],12%
same,Population Membrane Permeable-Phenotype (%),[5],11%
same,Population Mitochondria Different-Phenotype (%),[5],1%
same,Population Mitotic Cells (%),[5],23%
same,Population Normal (%),[5],87%
same,Population Pyknosed Nuclei (%),[5],13%
same,Population Tubulin-Different-Phenotype (%),[5],1%
same,Total Cell Count,[5],225
same,Population Apoptotic (%),[6],100%
same,Population Fragmented Nuclei (%),[6],60%
same,Population Healthy Nuclei (%),[6],34%
same,Population Hoechst High Intensity Objects (%),[6],26%
same,Population Membrane Permeable-Phenotype (%),[6],0%
same,Population Mitochondria Different-Phenotype (%),[6],14%
same,Population Mitotic Cells (%),[6],0%
same,Population Normal (%),[6],73%
same,Population Pyknosed Nuclei (%),[6],4%
same,Population Tubulin-Different-Phenotype (%),[6],14%
same,Total Cell Count,[6],56
same,Population Apoptotic (%),[7],82%
same,Population Fragmented Nuclei (%),[7],34%
same,Population Healthy Nuclei (%),[7],50%
same,Population Hoechst High Intensity Objects (%),[7],15%
same,Population Membrane Permeable-Phenotype (%),[7],6%
same,Population Mitochondria Different-Phenotype (%),[7],6%
same,Population Mitotic Cells (%),[7],17%
same,Population Normal (%),[7],84%
same,Population Pyknosed Nuclei (%),[7],15%
same,Population Tubulin-Different-Phenotype (%),[7],7%
same,Total Cell Count,[7],180
same,Population Apoptotic (%),[8],100%
same,Population Fragmented Nuclei (%),[8],53%
same,Population Healthy Nuclei (%),[8],41%
same,Population Hoechst High Intensity Objects (%),[8],33%
same,Population Membrane Permeable-Phenotype (%),[8],11%
same,Population Mitochondria Different-Phenotype (%),[8],11%
same,Population Mitotic Cells (%),[8],0%
same,Population Normal (%),[8],66%
same,Population Pyknosed Nuclei (%),[8],4%
same,Population Tubulin-Different-Phenotype (%),[8],41%
same,Total Cell Count,[8],62
